SUMO Mot1 rescue: inhibitors of SUMOylation pathway: yeast Mot1-301 growth rescue | S. cerevisiae Mot1-301 growth rescue, ATP luminescence, 38.5C; percent above DMSO median, 100 means doubled | growth rescue, % at 18.8 µM | actives 1% (n = 320,000) | AID 2716;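 active = every valid replicate shows activation above 250% relative to neutral control wells; inactive = the rest, any valid replicate at or below 250%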;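 also: OY570 slx delta 5 strain wells were the positive control but not used for scaling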
NALP1 inh: NALP1 inhibition | actives 0.61% (n = 280,000) | inhibition, % at 10 µM | S. cerevisiae NALP1/ASC/caspase-1 growth, X-gal OD620, 72 h; in the data active = inhibition mostly above about 24%, no sharp cut-off; inactive = mostly below about 32%
PolyA inhibitor: yeast polyadenylation inhibition; S. cerevisiae SKY197-pL101 polyadenylation reporter, beta-gal luminescence; efflux-impaired pdr1/pdr3 knockout yeast; score 100 = 6 SD above DMSO; activity score, % at 12 µM; actives 0.02% (n = 300,000); AID 1875;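 active = lowest replicate activity score at least 50, where 100 means six control SD above control mean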;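 also: yeast exposed to compound for 9 h at 30 °C; higher score means more reporter readthrough which indicates perturbed polyadenylation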
IMP-1 inh-1: inhibitors of Pseudomonas aeruginosa IMP-1 metallo-beta-lactamase. purified IMP-1, nitrocefin hydrolysis, epi-absorbance fluorescence. inhibition, % at 5.6 µM. actives 0.45% (n = 290,000). AID 1556;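 active = inhibition above the mean plus 3 SD of all compounds in the same screening run, cut at about 4.5% in these data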;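 also: 0% = IMP-1 with DMSO and 100% = DMSO wells lacking enzyme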
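Assay system: purified recombinant IMP-1 beta-lactamase. Input: IMP-1 0.2 nM before substrate addition. Buffer or medium: Zinc- and detergent-supplemented HEPES buffer, pH 7.1. Schedule: 25 °C, 15 min preincubation, 25 min reaction. Signal: Epi-absorbance fluorescence, 480 nm excitation, 530 nm emission. Evaluation: percent inhibition from optical density relative to buffer-blank wells.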
NALP3 yeast inh: NALP3 inhibition in yeast; AID 2825; inhibition, % at 10 µM; Yeast reconstituted NLRP3/ASC/caspase-1, beta-gal luminescence, 24 h; actives 0.39% (n = 330,000);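 active = inhibition of 50% or more; inactive = inhibition below 50%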;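 also: plate controls were induced DMSO wells for no effect and uninduced yeast grown without galactose for full effect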
VIM-2 inhibitor: inhibitors of Pseudomonas aeruginosa VIM-2 metallo-beta-lactamase; purified VIM-2, nitrocefin hydrolysis, epi-absorbance fluorescence; inhibition, % at 5.6 µM; actives 0.89% (n = 290,000); AID 1527;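 active = inhibition above the mean of all tested compounds plus 3 SD, cutoff set per screening run, cut at about 7.5% in these data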;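 also: red hydrolysis product quenches plate fluorescence so inhibitors raise well fluorescence; 0% = enzyme with DMSO and 100% = DMSO without enzyme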
IMP-1 inh-2: selectivity counter-screen for VIM-2 inhibitors: IMP-1 metallo-beta-lactamase inhibitors. inhibition, % at 5.6 µM. shares compounds with VIM-2 inhibitor. 1,300 tested, under 10 active. purified IMP-1, nitrocefin hydrolysis, epi-absorbance fluorescence; call rule not given here;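 also: 0% = enzyme with vehicle and 100% = vehicle without enzyme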
VIM-2 FRET ctr: counter-screen for VIM-2 inhibitors: epi-absorbance artifacts via FRET; shares compounds with VIM-2 inhibitor; actives 23% (n = 1,300); purified VIM-2, CCF2 FRET substrate hydrolysis; inhibition, % at 5.6 µM; AID 1857;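 active = inhibition above the mean of all tested compounds plus 3 SD, cut at about 19% in these data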;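 also: 0% = VIM-2 plus DMSO and 100% = no enzyme wells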
TEM-1 counter: selectivity counter-screen for VIM-2 inhibitors: E. coli TEM-1 inhibitors; AID 1866; inhibition, % at 5.6 µM; shares compounds with VIM-2 inhibitor; actives 3% (n = 1,300); Purified TEM-1, nitrocefin hydrolysis, epi-absorbance fluorescence;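 active = inhibition above that campaign's mean inhibition plus 3 SD, cut at about 0.46% in these data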;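 also: 0% = TEM-1 with DMSO and 100% = TEM-1 with 100 µM potassium clavulanate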
Target sequence (P62593 whole entry, looked up): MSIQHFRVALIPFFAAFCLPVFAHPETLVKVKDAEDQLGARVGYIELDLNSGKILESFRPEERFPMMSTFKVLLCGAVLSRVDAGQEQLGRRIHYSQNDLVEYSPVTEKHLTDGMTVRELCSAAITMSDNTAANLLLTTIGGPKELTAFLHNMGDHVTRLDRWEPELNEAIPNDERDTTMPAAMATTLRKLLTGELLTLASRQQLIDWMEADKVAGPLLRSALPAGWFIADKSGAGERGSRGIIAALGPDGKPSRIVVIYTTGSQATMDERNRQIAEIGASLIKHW
VIM-2 confirm 2: confirmation of P. aeruginosa VIM-2 metallo-beta-lactamase inhibitors | inhibition, % at 5.6 µM | AID 2187 | purified VIM-2, nitrocefin hydrolysis, epi-absorbance | actives 96% (n = 1,300) | shares compounds with VIM-2 inhibitor;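 active = inhibition of the VIM-2 beta-lactamase enzyme above about 11% from the earlier first-round screen, limit read from the data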;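 also: 0% = VIM-2 with DMSO and 100% = buffer wells without enzyme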
Active calls of the source: *; . = no result given. Compounds with a hit are over-represented: about 2.9% of the library has one in this group of screens.

SMILES | SUMO Mot1 rescue | NALP1 inh | PolyA inhibitor | IMP-1 inh-1 | NALP3 yeast inh | VIM-2 inhibitor | IMP-1 inh-2 | VIM-2 FRET ctr | TEM-1 counter | VIM-2 confirm 2
COc1cc(/C=C2\SC(=S)N(c3cccnc3)C2=O)ccc1O | 3.2 | . | 27.1 | -1.6 | 41.3 | -1.3 | . | . | . | .
C=CCn1c(SCC(=O)N2CCN(CCO)CC2)nc2sc3c(c2c1=O)CCC3 | 6.0 | 4.8 | -10.5 | 0.4 | 15.3 | 50.0* | -2.7 | 1.2 | -9.5 | 64.4*
S=c1[nH]nc(-c2cccs2)n1Cc1ccccc1 | 3.1 | 6.1 | -0.4 | -2.2 | -2.6 | 42.9* | -1.6 | 66.9* | -8.6 | 51.1*
COc1ccc(-c2cc3c(=O)n(CC(=O)NCCCN4CCC(N5CCCCC5)CC4)nc(C)n3n2)cc1 | -16.2 | 12.9 | 17.8 | -3.4 | 1.2 | 24.4* | -2.9 | 0.9 | -2.0 | 31.5*
CC(C)NC(=O)c1ccccc1S(=O)(=O)c1ccccc1C#N | 12.0 | 4.9 | -6.2 | -1.8 | 18.7 | -1.5 | . | . | . | .
COc1ccc(/C(O)=C2\C(=O)C(=O)N(Cc3ccco3)C2c2cc(OC)ccc2OC)cc1 (stereo unspecified) | 163.3 | 11.6 | 5.9 | -2.8 | 6.8 | 12.3* | -4.0 | 35.0* | -6.3 | 25.9*
O=C(Nc1ccc(-n2ccnc2P(=O)(O)c2ccccc2)cc1)c1ccccc1Cl | 11.7 | 17.8 | -2.9 | -2.8 | -3.2 | 14.8* | -3.5 | 29.4* | -4.5 | 20.8*
CCOC(=O)N1CCN(C(=O)CCC2CCCC2)CC1 | 13.9 | 8.3 | -23.5 | -2.2 | 4.5 | -2.2 | . | . | . | .
C[C@H](O)[C@@]1(O)CC[C@H]2[C@@H]3CC[C@@H]4C[C@H](O)CC[C@]4(C)[C@H]3CC[C@@]21C | 9.5 | . | -4.8 | . | 24.2 | . | . | . | . | .
Cc1ccc(C)c(NC(=S)NCCSc2ccc(Cl)cc2)c1 | 33.4 | 26.7 | -23.2 | -1.4 | 22.6 | -0.8 | . | . | . | .
COc1ccc(OC)c(C2/C(=C(/O)c3ccc(C)cc3)C(=O)C(=O)N2Cc2ccco2)c1 (stereo unspecified) | -8.5 | 22.5 | 20.7 | -2.3 | -7.9 | 21.2* | -2.7 | 55.5* | -5.5 | 45.1*
CCn1nc(C)c(C2C(C#N)=C(N)OC3=C2C(=O)CCC3)c1C (stereo unspecified) | -12.4 | 30.7 | 9.9 | -1.4 | 8.5 | -4.3 | . | . | . | .
O=C(NNC(=O)c1ccc(-c2ccccc2)cc1)Nc1ccc(F)cc1F | -15.9 | 45.2 | 9.6 | 0.4 | 0.9 | 0.7 | . | . | . | .
CCSc1ccc2nnc(-c3cccc(F)c3)n2n1 | 10.8 | 20.7 | 0.6 | -1.9 | 28.1 | 12.4* | -3.3 | -8.6 | -6.3 | 23.1*
COc1ccccc1C(=O)CN1C(=O)NC2(CCc3ccccc32)C1=O (stereo unspecified) | 9.1 | . | 23.1 | . | 9.4 | . | . | . | . | .
O=c1[nH]c2c(s1)C(c1cccnc1)C1C3CCC(C3)C1S2 (stereo unspecified) | -15.9 | . | 1.4 | 4.2 | 17.9 | 84.2* | -3.6 | 88.7* | -10.3 | 82.7*
COc1ccc(C2=Nn3c(nnc3-c3ccccc3OC)SC2)cc1OC | -30.9 | -0.6 | 14.2 | -1.4 | . | 14.1* | -2.5 | 1.7 | -6.2 | 26.9*
Cc1ccc(NC(=S)NC(=O)c2cncc(Br)c2)c(C)c1 | 4.1 | . | 2.8 | . | 34.2 | . | . | . | . | .
Oc1ccc(-c2n[nH]c(=S)n2-c2ccc3c(c2)OCCO3)cc1 | 0.1 | . | 5.4 | -1.4 | 16.2 | 13.9* | -2.2 | 32.6* | -7.6 | 20.1*
Nn1c(C2CCC2)nc2ccccc2c1=O | -8.3 | 21.1 | 11.4 | -4.8 | 21.4 | 0.3 | . | . | . | .
CCS(=O)(=O)c1nc(S(=O)(=O)c2ccc(C)cc2)c(N2CC(C)CC(C)C2)s1 (stereo unspecified) | 10.9 | 21.9 | 4.9 | -2.9 | 2.8 | -1.8 | . | . | . | .

Bioassay records deposited in PubChem by several laboratories.
